Data reported in ChEMBL document CHEMBL3526002, “Tissue distribution and identification of radioactivity components at elimination phase after oral administration of [¹⁴C]CS-1036, an α-amylase inhibitor, to rats” (Drug Metab Dispos, 2013).

Experiments:
Parameters in all cases: dose 5 mg/kg, dosed compound name [14C]CS-1036, route oral
Details in all cases: in vivo
[1] = Drug uptake in albino F344/DuCrlCrlj rat testis at 5 mg/kg, po after 72 hrs by liquid scintillation counting; assay type: ADME, organism-based
Blood [2] = assay: Drug uptake in albino F344/DuCrlCrlj rat blood assessed as ng equivalent of CS-1036 at 5 mg/kg, po after 24 hrs by liquid scintillation counting; assay type: ADME, organism-based
Summary of the method: (§1)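 Male F344/DuCrlCrlj rats (159–167 g; n = 3 per time point) received a single oral dose of [14C]CS-1036 at 5 mg/kg. Blood was taken from the abdominal aorta at 1, 4, 8, 24, 72, 168 and 336 h. Radioactivity was counted by LSC with external-standard efficiency correction. Results were converted to ng equivalent of CS-1036/ml using specific activity and sample volume, and reported as mean + S.D.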

Cerebellum [3] = assay: Drug uptake in albino F344/DuCrlCrlj rat cerebellum at 5 mg/kg, po after 24 hrs by liquid scintillation counting; assay type: ADME, organism-based
Spleen = assay: Drug uptake in albino F344/DuCrlCrlj rat spleen at 5 mg/kg, po after 336 hrs by liquid scintillation counting; assay type: ADME, organism-based
Blood [4] = assay: Drug uptake in albino F344/DuCrlCrlj rat blood at 5 mg/kg, po after 72 hrs by liquid scintillation counting; assay type: ADME, organism-based
Summary of the method: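 Male rats (159–167 g; n = 3) received a single oral dose of [14C]CS-1036 at 5 mg/kg. Blood was drawn from the abdominal aorta at 1, 4, 8, 24, 72, 168 and 336 h. Radioactivity was counted by LSC with external-standard efficiency correction. Results are expressed as ng equivalent/ml from the specific activity and sample volume; mean + S.D.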

Plasma = assay: Drug uptake in albino F344/DuCrlCrlj rat plasma assessed as ng equivalent of CS-1036 at 5 mg/kg, po after 24 hrs by liquid scintillation counting; assay type: ADME, organism-based
Blood [5] = assay: Drug uptake in albino F344/DuCrlCrlj rat blood assessed as ng equivalent of CS-1036 at 5 mg/kg, po after 8 hrs by liquid scintillation counting; assay type: ADME, organism-based; summary of the method: as §1
Harderian gland [6] = assay: Drug uptake in albino F344/DuCrlCrlj rat harderian gland assessed as ng equivalent of CS-1036 at 5 mg/kg, po after 8 hrs by liquid scintillation counting; assay type: ADME, organism-based
[7] = Drug uptake in albino F344/DuCrlCrlj rat mandibular gland at 5 mg/kg, po after 4 hrs by liquid scintillation counting; assay type: ADME, organism-based
Blood [8] = assay: Drug uptake in albino F344/DuCrlCrlj rat blood at 5 mg/kg, po after 168 hrs by liquid scintillation counting; assay type: ADME, organism-based; summary of the method: as §1
Liver [9] = assay: Drug uptake in albino F344/DuCrlCrlj rat liver at 5 mg/kg, po after 8 hrs by liquid scintillation counting; assay type: ADME, organism-based
Cerebellum [10] = assay: Drug uptake in albino F344/DuCrlCrlj rat cerebellum at 5 mg/kg, po after 168 hrs by liquid scintillation counting; assay type: ADME, organism-based
[11] = Drug uptake in albino F344/DuCrlCrlj rat mandibular gland assessed as ng equivalent of CS-1036 at 5 mg/kg, po after 168 hrs by liquid scintillation counting; assay type: ADME, organism-based
Cerebrum [12] = assay: Drug uptake in albino F344/DuCrlCrlj rat cerebrum assessed as ng equivalent of CS-1036 at 5 mg/kg, po after 8 hrs by liquid scintillation counting; assay type: ADME, organism-based
Summary of the method: (§2)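 Single oral [14C]CS-1036 at 5 mg/kg was given to male rats (159–167 g; n = 3). Cerebrum was collected after aortic bleeding at 1, 4, 8, 24, 72, 168 or 336 h, weighed, and homogenized in 2 volumes of saline. A 0.5 ml aliquot was solubilized in Soluene-350 and counted by LSC with external-standard correction. Results are in ng equivalent/g tissue from specific activity and sample weight.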

Aorta = assay: Drug uptake in albino F344/DuCrlCrlj rat aorta assessed as ng equivalent of CS-1036 at 5 mg/kg, po after 24 hrs by liquid scintillation counting; assay type: ADME, organism-based
[13] = Drug uptake in albino F344/DuCrlCrlj rat thyroid gland at 5 mg/kg, po after 336 hrs by liquid scintillation counting; assay type: ADME, organism-based
[14] = Drug uptake in albino F344/DuCrlCrlj rat pituitary gland at 5 mg/kg, po after 72 hrs by liquid scintillation counting; assay type: ADME, organism-based
[15] = Drug uptake in albino F344/DuCrlCrlj rat skeletal muscle at 5 mg/kg, po after 24 hrs by liquid scintillation counting; assay type: ADME, organism-based, Muscle tissue
Cerebrum [16] = assay: Drug uptake in albino F344/DuCrlCrlj rat cerebrum at 5 mg/kg, po after 1 hr by liquid scintillation counting; assay type: ADME, organism-based; summary of the method: as §2
[17] = Drug uptake in albino F344/DuCrlCrlj rat bone marrow assessed as ng equivalent of CS-1036 at 5 mg/kg, po after 4 hrs by liquid scintillation counting; assay type: ADME, organism-based
Kidney [18] = assay: Drug uptake in albino F344/DuCrlCrlj rat kidney at 5 mg/kg, po after 4 hrs by liquid scintillation counting; assay type: ADME, organism-based
[19] = Drug uptake in albino F344/DuCrlCrlj rat trachea assessed as ng equivalent of CS-1036 at 5 mg/kg, po after 8 hrs by liquid scintillation counting; assay type: ADME, organism-based
Harderian gland [20] = assay: Drug uptake in albino F344/DuCrlCrlj rat harderian gland at 5 mg/kg, po after 336 hrs by liquid scintillation counting; assay type: ADME, organism-based
[21] = Drug uptake in albino F344/DuCrlCrlj rat fat assessed as ng equivalent of CS-1036 at 5 mg/kg, po after 336 hrs by liquid scintillation counting; assay type: ADME, organism-based, Adipose tissue
Summary of the method: (§3)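 Male F344/DuCrlCrlj rats (bought at 7 weeks, acclimatized 5–6 days; 159–167 g; n = 3 per time point) received a single oral dose of [14C]CS-1036 at 5 mg/kg. White adipose tissue was collected after abdominal aortic bleeding at 1, 4, 8, 24, 72, 168 or 336 h. Samples were counted by LSC with external-standard efficiency correction. Results were converted to ng equivalents per g from specific activity and sample weight.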

Cerebellum [22] = assay: Drug uptake in albino F344/DuCrlCrlj rat cerebellum at 5 mg/kg, po after 72 hrs by liquid scintillation counting; assay type: ADME, organism-based
Liver [23] = assay: Drug uptake in albino F344/DuCrlCrlj rat liver assessed as ng equivalent of CS-1036 at 5 mg/kg, po after 8 hrs by liquid scintillation counting; assay type: ADME, organism-based
Thymus = assay: Drug uptake in albino F344/DuCrlCrlj rat thymus assessed as ng equivalent of CS-1036 at 5 mg/kg, po after 72 hrs by liquid scintillation counting; assay type: ADME, organism-based
Kidney [24] = assay: Drug uptake in albino F344/DuCrlCrlj rat kidney at 5 mg/kg, po after 1 hr by liquid scintillation counting; assay type: ADME, organism-based
[25] = Drug uptake in albino F344/DuCrlCrlj rat fat assessed as ng equivalent of CS-1036 at 5 mg/kg, po after 8 hrs by liquid scintillation counting; assay type: ADME, organism-based, Adipose tissue; summary of the method: as §3
Cerebrum [26] = assay: Drug uptake in albino F344/DuCrlCrlj rat cerebrum assessed as ng equivalent of CS-1036 at 5 mg/kg, po after 4 hrs by liquid scintillation counting; assay type: ADME, organism-based; summary of the method: as §2
Blood [27] = assay: Drug uptake in albino F344/DuCrlCrlj rat blood at 5 mg/kg, po after 4 hrs by liquid scintillation counting; assay type: ADME, organism-based; summary of the method: as §1

Radiolabel recovery [1]: 24.9 ngequiv/g
Radiolabel recovery (Blood [2]): 4 ngequiv/ml
Radiolabel recovery (Cerebellum [3]): 21.1 ngequiv/g
Radiolabel recovery (Spleen): 7.81 ngequiv/g
Radiolabel recovery (Blood [4]): 16.1 ngequiv/ml
Radiolabel recovery (Plasma): 6.1 ngequiv/ml
Radiolabel recovery (Blood [5]): 6.5 ngequiv/ml
Radiolabel recovery (Harderian gland [6]): 24.5 ngequiv/g
Radiolabel recovery [7]: 51.1 ngequiv/g
Radiolabel recovery (Blood [8]): 8.55 ngequiv/ml
Radiolabel recovery (Liver [9]): 193 ngequiv/g
Radiolabel recovery (Cerebellum [10]): 7.12 ngequiv/g
Radiolabel recovery [11]: 7 ngequiv/g
Radiolabel recovery (Cerebrum [12]): 1.44 ngequiv/g
Radiolabel recovery (Aorta): 8.4 ngequiv/g
Radiolabel recovery [13]: 14.5 ngequiv/g
Radiolabel recovery [14]: 22.1 ngequiv/g
Radiolabel recovery [15]: 34.4 ngequiv/g
Radiolabel recovery (Cerebrum [16]): 8.81 ngequiv/g
Radiolabel recovery [17]: 7.9 ngequiv/g
Radiolabel recovery (Kidney [18]): 383 ngequiv/g
Radiolabel recovery [19]: 17.8 ngequiv/g
Radiolabel recovery (Harderian gland [20]): 5.08 ngequiv/g
Radiolabel recovery [21]: 63 ngequiv/g
Radiolabel recovery (Cerebellum [22]): 9.8 ngequiv/g
Radiolabel recovery (Liver [23]): 116 ngequiv/g
Radiolabel recovery (Thymus): 6.6 ngequiv/g
Radiolabel recovery (Kidney [24]): 520 ngequiv/g
Radiolabel recovery [25]: 4.6 ngequiv/g
Radiolabel recovery (Cerebrum [26]): 1.4 ngequiv/g
Radiolabel recovery (Blood [27]): 44.3 ngequiv/ml
Structure (SMILES): C[C@H]1O[C@@H](O[C@H]2[C@H](O)[C@@H](O)[C@@H](O[14C@H]3[14C@H](O)[14CH2]N[14C@@H]3[14CH2]O)O[C@@H]2CO)[C@H](O)[C@@H](O)[C@@H]1O
